Reference: ChEMBL document CHEMBL4619779, “Tideglusib and Its Analogues As Inhibitors of Staphylococcus aureus SrtA” (J Med Chem, 2020)
Active and inactive are the calls of the source. The rule behind the calls is not given here.

Assays:
[1] = Cmax in mouse at 10 mg/kg, ip administered as single dose; assay type: ADME, organism-based; design: dose 10 mg/kg, route intraperitoneal; conditions: in vivo
[2] = test system: Sortase A (Staphylococcus aureus), Q9S446 [UNDEFINED MUTATION]; experiment: Inhibition of SrtA delta N24 mutant in Staphylococcus aureus subsp. aureus str. Newman reduction in abundance of anchored SpA by FITC-labeled human IgG fluorescence based assay
How it was run: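 Newman wild type and ΔsrtA were diluted 1:1000 in TSB and grown at 37 °C with inhibitor until A600 reached 1.0. Cells were PBS-washed, labelled with FITC-human IgG for 30 min at rt, and washed again before fluorescence was read. Triplicate wells, three independent experiments, unpaired two-tailed t-test.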

Staphylococcus aureus [3] = experiment: Antibacterial activity against Staphylococcus aureus subsp. aureus USA300 infected in BALB/c mouse model of systemic infection assessed as prolongation of time to death at 40 mg/kg/day, ip for 10 days; assay type: functional, organism-based
How it was run: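 BALB/c females, 6 weeks old, n = 10. USA300 grown 3 hr at 37 °C from a 1:1,000 dilution of overnight culture, washed, suspended in PBS. Compound suspended in ddH2O with 4% Tween 80 and 4% DMSO, given i.p. at 40 mg/kg every 24 hr; saline placebo. Mice challenged periorbitally 4 hr after the first dose. Survival followed over 10 days.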

Staphylococcus aureus [4] = experiment: Antibiofilm activity against Staphylococcus aureus subsp. aureus str. Newman assessed as reduction in biofilm biomass at 25 to 100 uM incubated for 18 hrs by Crystal violet staining assay; assay type: functional, organism-based
How it was run: (§1)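 Overnight culture diluted 1:100 in TSB, plated in quadruplicate with inhibitor, and held static at 37 °C for 18 hr. Wells rinsed with PBS, and the dried, fixed biofilm stained with 0.1% crystal violet for 15 min. Stain dissolved in 30% acetic acid and absorbance read at 595 nm. Three independent experiments.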

Staphylococcus aureus [5] = experiment: Effect on cell growth of Staphylococcus aureus subsp. aureus USA300 at 150 ug/ml; assay type: organism-based
How it was run: (§2)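 Overnight culture diluted 1:1000 in TSB, grown to A600 0.6-0.8, then diluted 1:400 in TSB. Aliquots incubated with the compound at a range of concentrations. A600 read every 1 hr for 24 hr to build growth curves. Technical triplicates per point; three independent experiments.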

[6] = test system: Sortase A (Staphylococcus aureus), Q9S446 [UNDEFINED MUTATION]; experiment: Inhibition of Staphylococcus aureus SrtA delta N24 mutant expressed in Escherichia coli BL21 (DE3) using Abz-LPATG-Dnp substrate incubated for 20 mins in presence of 0.01% v/v Triton X-100 by FRET-based assay
Sortase A [7] = molecular target: T1, Sortase A (Staphylococcus aureus, UniProt Q9S446, DELTAN24); experiment: Inhibition of Staphylococcus aureus SrtA delta N24 mutant expressed in Escherichia coli BL21 (DE3) using Abz-LPATG-Dnp substrate incubated for 20 mins by FRET-based assay
How it was run: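 His-tagged SrtAΔN24 (1 µM) was preincubated 20 min at rt with compound (0.2–100 µM) in 50 mM Tris-HCl pH 7.5, 150 mM NaCl, 5 mM CaCl2. Abz-LPATG-Dnp was added at 10 µM and fluorescence (ex 309 / em 420 nm) was read each minute for 20 min. IC50 came from a sigmoidal fit. Technical triplicates, three independent experiments.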

Sortase A [8] = molecular target: T1, Sortase A; experiment: Inhibition of Staphylococcus aureus SrtA delta N24 mutant expressed in Escherichia coli BL21 (DE3) assessed as reduction in IsdA (64 to 323 residues) transpeptidation incubated for 20 mins by SDS-PAGE analysis
How it was run: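 His-tagged SrtAΔN24 (100 µg) was preincubated 20 min at rt with compound (1–25 µM) in 50 mM Tris-HCl pH 7.5, 150 mM NaCl, 5 mM CaCl2. IsdA64-323 (150 µg) and 3 mM Gly3 were then added for 1.5 hr at 37 °C. […] Three independent experiments.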

Staphylococcus aureus [9] = experiment: Antibiofilm activity against Staphylococcus aureus subsp. aureus USA300 assessed as reduction in biofilm formation at 25 to 100 uM incubated for 18 hrs by Crystal violet staining assay; assay type: functional, organism-based; how it was run: as §1
Staphylococcus aureus [10] = experiment: Antibacterial activity against Staphylococcus aureus subsp. aureus str. Newman assessed as reduction in bacterial growth at 200 uM incubated for 24 hrs; assay type: functional, organism-based; how it was run: as §2
[11] = test system: Sortase A (Staphylococcus aureus), Q9S446 [UNDEFINED MUTATION]; experiment: Reversible inhibition of Staphylococcus aureus SrtA delta N24 mutant expressed in Escherichia coli BL21 (DE3) assessed as reduction in IsdA (64 to 323 residues) transpeptidation incubated for 20 mins followed by 10 fold compound dilution by SDS-PAGE analysis
[12] = test system: Sortase A (Staphylococcus aureus), Q9S446 [UNDEFINED MUTATION]; experiment: Covalent binding affinity to Staphylococcus aureus SrtA delta N24 mutant assessed as induction of m/z shift incubated for 12 hrs by ESI-LC/MS analysis
How it was run: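 His-tagged SrtAΔN24 preincubated 12 hr with or without a 10-fold excess of compound. Diluted in 50% acetonitrile / 0.2% formic acid, run on a C8 column with a 10–90% acetonitrile gradient over 11 min, then ESI-TOF MS. MTSET served as the covalent reference.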

[13] = test system: Sortase A (Staphylococcus aureus), Q9S446 [UNDEFINED MUTATION]; experiment: Effect on structural folding of Staphylococcus aureus SrtA delta N24 mutant expressed in Escherichia coli BL21 (DE3 assessed as induction of gross structural perturbations by CD spectroscopy
How it was run: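 SrtAΔN24 at 10 µM was incubated with compound dissolved in methanol, and CD spectra were recorded. Two independent experiments.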

[14] = test system: Sortase A (Staphylococcus aureus), Q9S446 [UNDEFINED MUTATION]; experiment: Time dependent inhibition of Staphylococcus aureus SrtA delta N24 mutant expressed in Escherichia coli BL21 (DE3) assessed as reduction in IsdA (64 to 323 residues) transpeptidation by SDS-PAGE analysis
Staphylococcus aureus [15] = experiment: Antibacterial activity against Staphylococcus aureus subsp. aureus str. Newman assessed as reduction in bacterial growth incubated for 24 hrs; assay type: functional; how it was run: as §2
[16] = Solubility in PBS in presence of 1% DMSO by LC/MS analysis; assay type: physicochemical; conditions: PBS with 1% DMSO
Staphylococcus aureus [17] = experiment: Antibacterial activity against Staphylococcus aureus subsp. aureus USA300 infected in BALB/c mouse model of systemic infection assessed as mouse survival at 40 mg/kg/day, ip for 10 days; assay type: functional; conditions: 240 h
How it was run: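 BALB/c females, 6 weeks old, n = 10. Drug suspended in ddH2O with 4% Tween 80 and 4% DMSO, given i.p. at 40 mg/kg every 24 hr. Saline was the placebo. Challenge by periorbital injection of USA300 4 hr after the first dose, about 1 × 10^8 CFU (lethal). Survival was followed for 10 days.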

[18] = test system: Sortase A (Staphylococcus aureus), Q9S446 [UNDEFINED MUTATION]; experiment: Inhibition of SrtA delta N24 mutant in Staphylococcus aureus subsp. aureus str. Newman reduction in abundance of anchored SpA at 50 to 200 uM by Western blot analysis
How it was run: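 Newman was diluted 1:1000 and grown at 37 °C with inhibitor to A600 3.0. Cells were PBS-washed and digested with lysozyme for 30 min at 37 °C. Protoplasts were removed and the supernatant (cell wall fraction) was separated by SDS-PAGE and immunoblotted for SpA, with ClpP as the loading control. Three independent experiments.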

O=c1sn(-c2cccc3ccccc23)c(=O)n1Cc1ccccc1 [TIDEGLUSIB]
Cmax [1]: 137 ng/mL | inhibition [2]: Dose-dependent effect | Activity (Staphylococcus aureus [3]): Active | Activity (Staphylococcus aureus [4]): Active | Activity (Staphylococcus aureus [5]): Non-Toxic | inhibition [6]: Active | IC50 (Sortase A [7]): 0.6 µM | IC50 (Sortase A [8]): 5.9 µM | Activity (Staphylococcus aureus [9]): Active | inhibition (Staphylococcus aureus [10]): Active | inhibition [11]: Active | Activity [12]: inactive | Activity [13]: inactive | TDI [14]: inactive | MIC (Staphylococcus aureus [15]): > 100 µg/mL | solubility [16]: 11 µg/mL | survival at 40 mg/kg/day (Staphylococcus aureus [17]): 40% | inhibition [18]: Active
